Only a selection was taken, and hits are over-represented in it overall.
Glyco luc inh = N-linked glycosylation inhibition. D54 ERlucT glycosylation luciferase reporter, 24 h; percent of 100 nM tunicamycin response. reporter increase, % at 12.5 µM. 0.23% of 360,000 active. AID 588692;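 active = mean luciferase reporter signal, scaled so untreated is 0 and the glycosylation-blocking control 100, at or above a set limit in every replicate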;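 note: luciferase carries N-glycosylation sites so blocking glycosylation raises the light; 0% = median of neutral control wells and 100% = median of 100 nM tunicamycin wells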
ALR inh = blocks human ALR sulfhydryl oxidase activity. P55789. purified ALR, DTT oxidation, H2O2 HRP-luminol luminescence. inhibition, % (concentration not given with the values). 3.8% of 290,000 active. AID 485317;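 active = mean replicate inhibition above about 79%, with every replicate also reaching it, limit read from the data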
Target sequence (P55789 whole entry, looked up): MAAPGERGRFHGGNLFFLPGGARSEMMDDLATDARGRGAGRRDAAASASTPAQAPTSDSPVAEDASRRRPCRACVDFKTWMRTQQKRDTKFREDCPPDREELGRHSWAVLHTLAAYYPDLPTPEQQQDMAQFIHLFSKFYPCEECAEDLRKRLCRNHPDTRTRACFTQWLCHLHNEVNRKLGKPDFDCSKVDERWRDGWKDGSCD
T cell HTS = T cell immune modulators affecting CD8 T cell-vesicle binding; AID 2052; response (vesicle binding), % at 7 µM; 0.068% of 330,000 active; 2C CD8+ T cell-vesicle binding, flow cytometry; hits give low values;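 active = response, share of CD8 T cells binding vesicles, and their 90th percentile fluorescence all below set limits, cut at about 80% in these data, passing the limit was not always enough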;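 note: values below 100% mean blocked vesicle binding to the CD8+ T cells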
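material = purified 2C TCR transgenic mouse naive CD8+ T cells | controls = Unloaded micro-vesicles (low), QL9 vesicles with 0.7% DMSO (high) | detection = cytometric PE anti-B7-1 and Alexa647 anti-CD8 signals after 1% paraformaldehyde fixation | incubation = binding step 1.5 h, 37 °C, antibody labelling 20 min, ice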
The depositor's hits bear a star; / = no result shown.

SMILES | Glyco luc inh | ALR inh | T cell HTS
CC(=O)Nc1ccc(NC(=O)CSc2nnc(C)c(=O)[nH]2)cc1 | 1.5 | 98.3* | 284.7
CN(C(=O)COC(=O)/C=C/c1ccc(Cl)c(Cl)c1)c1c(N)n(Cc2ccccc2)c(=O)[nH]c1=O | 3.0 | / | 316.4
O=S(=O)(c1cccc(C(F)(F)F)c1)N1CCN(S(=O)(=O)c2ccc3c(c2)OCCO3)CC1 | -0.5 | -7.3 | 460.4
COc1ccc(Cc2c(O)nc(SCC(=O)NC34CC5CC(CC(C5)C3)C4)[nH]c2=O)cc1 | -1.6 | 24.5 | 364.4
Cc1c(N2CCCCC2)[nH]c2ccccc12 | 0.3 | / | /
Cn1c(=O)[nH]c(=O)c2c1nc(SCC(N)=O)n2Cc1cccc(Br)c1 | 26.6* | -15.6 | 62.8
CNc1cncc(-c2cnn(CC(C)C)c2)n1 | 2.1 | / | /
COc1ccc(N(C(=O)c2cc3ccccc3oc2=O)C2C=CS(=O)(=O)C2)c(OC)c1 (stereo not drawn) | -2.3 | -2.9 | 294.7
CCN(CC)c1ccc(/C=N\NC(N)=O)cc1 | 0.9 | 98.5* | 185.2
Cc1cc(C(=O)Cn2cnc3ccc(Cl)cc3c2=O)c(C)n1C1CC1 | 2.1 | / | /
COc1cccc(/C=N/Nc2nc3ccccc3[nH]2)c1O | -17.9 | / | 404.9
O=C(NNc1ccc([N+](=O)[O-])cc1)C1CC1c1ccccc1 (stereo not drawn) | 3.9 | 52.8 | 197.0
CCCN1CCN(C(=O)c2oc3ccccc3c2NC(=O)C2CC2)CC1 | -0.2 | 0.3 | 271.8
CCC(=O)c1ccc(NC(C)=O)cc1O | 1.4 | -5.6 | 428.0
COc1ccc(S(=O)(=O)NCCSCc2ccccc2C)cc1Br | -1.6 | 97.9* | 449.7
S=c1[nH]nc(-c2ccco2)n1/N=C/c1ccc(Cl)c(Cl)c1 | 0.9 | 31.0 | 255.1
CCCOc1ccc(Cn2c(C)nc([N+](=O)[O-])c2SCC(O)COC)cc1[N+](=O)[O-] (stereo not drawn) | 4.3 | 99.0* | 271.5
O=C(O)/C=C/C(=O)Nc1ccccc1C(=O)OCC(=O)c1ccc2c(c1)OCCO2 | -1.8 | 87.9* | 541.1
Cc1cccc(Oc2ccc(NC(=O)c3ccccc3C(=O)O)cc2)c1 | -1.4 | 98.1* | 753.5
CCN1/C(=C/C=C/C=C/c2sc3ccccc3[n+]2CC)Sc2ccccc21 | / | / | 851.7
CC(=O)c1ccc(S(=O)(=O)NCCOc2ccccc2)cc1 | 0.4 | / | /
CC(C)C(=O)N1CCCC1(C)C(=O)Nc1ccc(-n2cccc2)cc1 (stereo not drawn) | -1.5 | / | /
Cc1ccc(C(=O)Nc2nc(=O)n(C)s2)cc1 | -1.3 | 11.6 | 302.3
COCC(C)N1CCC(Oc2ccc(C(=O)NCc3ccccn3)cc2)CC1 (stereo not drawn) | 2.4 | -4.8 | 215.1
O=C(/C=C/c1ccc(Br)o1)Nc1nnc(C2CC2)s1 | / | 29.3 | 90.4
SMILES | Glyco luc inh | ALR inh | T cell HTS
C[C@@H]1CN([C@H](C)CO)C(=O)CCCn2nncc2CO[C@@H]1CN(C)S(=O)(=O)c1ccc2ccccc2c1 | 0.8 | / | /
O=[N+]([O-])c1ccc(O)c(C=NNc2ccc(S(=O)(=O)O)cc2)c1 | -0.1 | / | /
NS(=O)(=O)c1ccc(Nc2nc(-c3ccc(O)cc3O)cs2)cc1 | 4.7 | 98.8* | 534.1
O=C(CNc1cccc(S(=O)(=O)N2CCCC2)c1)Nc1ccc(F)cc1F | -3.0 | 8.1 | 340.8
COc1ccccc1-c1coc2cc(O)cc(O)c2c1=O | 3.2 | 15.6 | 265.8
Cc1nc(CCNC(=O)C2CCC(=O)N(Cc3ccc(Cl)cc3)C2)sc1C (stereo not drawn) | 2.2 | / | /
Oc1ccc(Nc2nc(-c3ccccc3F)nc3ccccc23)cc1 | 0.0 | 99.5* | 195.3
O=C(CSC1=NCCN1)Nc1cccc([N+](=O)[O-])c1 | 9.2 | 98.7* | 321.3
O=C(C1CCCC1)N1CCN=C1SCc1cccc([N+](=O)[O-])c1 | -3.1 | 99.2* | 226.3
NC1(C(=O)O)CSSC1 | 73.3* | / | /
O=C(CSc1nccn(-c2ccc3c(c2)OCCO3)c1=O)Nc1ccccc1 | -3.4 | / | 254.5
COc1ccc(N2CCN(CC(O)COc3cc(C)cc(C)c3)CC2)cc1 (stereo not drawn) | 2.5 | 69.0 | 168.9
Cc1cc(O)c(CN(C)C)c2c1C(=O)/C(=C/c1ccco1)O2 | -0.8 | -9.9 | 168.8
CCOC(=O)N1CCC(N2C(=O)c3ccccc3C2Nc2ccc(C)cc2)CC1 (stereo not drawn) | -2.3 | 98.7* | 379.6
O=C1CCCCCN1Cc1nnc(SCc2nc3ccccc3s2)n1-c1ccccn1 | -5.9 | / | 625.2
CCc1ccc(OS(=O)(=O)c2cn(C)c(=O)n(C)c2=O)cc1 | 2.1 | -7.6 | 394.7
